# Results taken from ChEMBL document CHEMBL4689842, “EUbOPEN Chemogenomics Library wave 1” (2021).
# “And” between values parts separate entries of the source, which are not always exact repeats. Equal values may be shown once.
# Columns and labels:
# Format in all cases: toxicity, cell-based
# [1] = tested on: U2OS; assay: Multiplex assay against U2OS; settings: human, 10 µM, compound concentration 10 uM
# Outline: (§1)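 Live cells were stained at seeding with Hoechst33342, BioTracker Green Microtubule Cytoskeleton Dye, MitoTracker Red and Annexin V Alexa Fluor 680, then imaged on a CQ1 microscope at 37°C and 5% CO2 after compound addition. CellPathfinder machine-learning gating split cells into Hoechst high-intensity objects or normal cells. Normal cells were split into healthy, pyknosed or fragmented nuclei, and pyknosed cells into mitotic or apoptotic. Tubulin, mitochondrial-mass and membrane-permeability phenotypes are per cents of healthy-nucleus cells.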
# [2] = tested on: Fibroblast; assay: Multiplex assay against human fibroblast; settings: 10 µM, compound concentration 10 uM; outline: as §1
# [3] = tested on: U2OS; assay: Incucyte cell viability with U2OS; settings: human, 10 µM, compound concentration 10 uM; note: filed as whole numbers so only -1 and 0 and 1 occur
# [4] = tested on: HEK-293T; assay: Incucyte cell viability with HEK293T; settings: human, 10 µM, compound concentration 10 uM; note: filed as whole numbers so only -1 and 0 and 1 occur
# [5] = tested on: Fibroblast; assay: Incucyte cell viability with human fibroblast; settings: 10 µM, compound concentration 10 uM; note: filed as whole numbers so only -1 and 0 and 1 occur
# [6] = tested on: HEK-293T; assay: Multiplex assay against HEK293T; settings: human, 10 µM, compound concentration 10 uM; outline: as §1;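 for Population Tubulin-Different-Phenotype (%): share of the cells with healthy nuclei that show this phenotype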
# [7] = 12 h, replicate number 1, timepoint 12 hours
# [8] = 18 h, replicate number 1, timepoint 18 hours
# [9] = 24 h, replicate number 1, timepoint 24 hours
# [10] = 0 h, replicate number 1, timepoint 0 hours
compound,measurement,setting,value
CN1CCN(Cc2ccc(-c3cnc4[nH]cc(-c5ccc6[nH]ccc6c5)c4c3)cc2)CC1,Population Apoptotic (%),"[1]; 12 h, replicate 1",81% and 75%
same,Population Hoechst High Intensity Objects (%),"[1]; 12 h, replicate 1",11% and 4% and 8%
same,Population Membrane Permeable-Phenotype (%),"[1]; 12 h, replicate 1",87% and 74% and 69%
same,Population Mitochondria Different-Phenotype (%),"[1]; 12 h, replicate 1",64% and 37%
same,Population Mitotic Cells (%),"[1]; 12 h, replicate 1",18% and 24% and 25%
same,Population Normal (%),"[1]; 12 h, replicate 1",88% and 95% and 91%
same,Total Cell Count,"[1]; 12 h, replicate 1",171 and 167 and 190
same,Population Fragmented Nuclei (%),"[1]; 12 h, replicate 2",17% and 14% and 13%
same,Population Hoechst High Intensity Objects (%),"[1]; 12 h, replicate 2",6% and 15%
same,Population Membrane Permeable-Phenotype (%),"[1]; 12 h, replicate 2",40% and 72% and 63%
same,Population Mitochondria Different-Phenotype (%),"[1]; 12 h, replicate 2",100% and 96% and 36%
same,Population Normal (%),"[1]; 12 h, replicate 2",94% and 84%
same,Total Cell Count,"[1]; 12 h, replicate 2",76 and 116 and 120
same,Population Apoptotic (%),"[1]; 24 h, replicate 1",98% and 93% and 64%
same,Population Membrane Permeable-Phenotype (%),"[1]; 24 h, replicate 1",100% and 90% and 39%
same,Population Normal (%),"[1]; 24 h, replicate 1",90% and 76% and 93%
same,Total Cell Count,"[1]; 24 h, replicate 1",166 and 199 and 279
same,Population Apoptotic (%),"[1]; 24 h, replicate 2",95% and 100% and 66%
same,Population Membrane Permeable-Phenotype (%),"[1]; 24 h, replicate 2",40%
same,Population Mitochondria Different-Phenotype (%),"[1]; 24 h, replicate 2",39%
same,Population Normal (%),"[1]; 24 h, replicate 2",81% and 66% and 89%
same,Population Tubulin-Different-Phenotype (%),"[1]; 24 h, replicate 2",18%
same,Total Cell Count,"[1]; 24 h, replicate 2",122 and 91 and 140
same,Population Apoptotic (%),"[1]; 48 h, replicate 1",100%
same,Population Fragmented Nuclei (%),"[1]; 48 h, replicate 1",31%
same,Population Healthy Nuclei (%),"[1]; 48 h, replicate 1",2%
same,Population Hoechst High Intensity Objects (%),"[1]; 48 h, replicate 1",14%
same,Population Membrane Permeable-Phenotype (%),"[1]; 48 h, replicate 1",66%
same,Population Mitochondria Different-Phenotype (%),"[1]; 48 h, replicate 1",100%
same,Population Mitotic Cells (%),"[1]; 48 h, replicate 1",0%
same,Population Normal (%),"[1]; 48 h, replicate 1",85%
same,Population Pyknosed Nuclei (%),"[1]; 48 h, replicate 1",66%
same,Population Tubulin-Different-Phenotype (%),"[1]; 48 h, replicate 1",100%
same,Total Cell Count,"[1]; 48 h, replicate 1",148
same,Population Fragmented Nuclei (%),"[1]; 48 h, replicate 2",8%
same,Population Healthy Nuclei (%),"[1]; 48 h, replicate 2",64%
same,Population Hoechst High Intensity Objects (%),"[1]; 48 h, replicate 2",24%
same,Population Membrane Permeable-Phenotype (%),"[1]; 48 h, replicate 2",100%
same,Population Normal (%),"[1]; 48 h, replicate 2",75%
same,Population Pyknosed Nuclei (%),"[1]; 48 h, replicate 2",27%
same,Population Tubulin-Different-Phenotype (%),"[1]; 48 h, replicate 2",95%
same,Total Cell Count,"[1]; 48 h, replicate 2",80
same,Population Apoptotic (%),"[2]; 12 h, replicate 1",47% and 85%
same,Population Fragmented Nuclei (%),"[2]; 12 h, replicate 1",27% and 39% and 35%
same,Population Hoechst High Intensity Objects (%),"[2]; 12 h, replicate 1",8% and 16% and 10%
same,Population Normal (%),"[2]; 12 h, replicate 1",91% and 83% and 89%
same,Total Cell Count,"[2]; 12 h, replicate 1",208 and 291 and 107
same,Population Apoptotic (%),"[2]; 12 h, replicate 2",50% and 73%
same,Population Mitotic Cells (%),"[2]; 12 h, replicate 2",50% and 26%
same,Population Normal (%),"[2]; 12 h, replicate 2",69% and 64% and 94%
same,Total Cell Count,"[2]; 12 h, replicate 2",113 and 71 and 76
same,Population Apoptotic (%),"[2]; 24 h, replicate 1",73% and 68% and 81%
same,Population Fragmented Nuclei (%),"[2]; 24 h, replicate 1",50% and 59% and 47%
same,Population Hoechst High Intensity Objects (%),"[2]; 24 h, replicate 1",16% and 23% and 25%
same,Population Mitotic Cells (%),"[2]; 24 h, replicate 1",26% and 31% and 18%
same,Population Normal (%),"[2]; 24 h, replicate 1",83% and 76% and 75%
same,Population Apoptotic (%),"[2]; 24 h, replicate 2",50% and 100%
same,Population Healthy Nuclei (%),"[2]; 24 h, replicate 2",24% and 25% and 11%
same,Population Hoechst High Intensity Objects (%),"[2]; 24 h, replicate 2",26% and 33% and 52%
same,Population Normal (%),"[2]; 24 h, replicate 2",73% and 66% and 47%
same,Total Cell Count,"[2]; 24 h, replicate 2",136 and 91 and 73
same,Population Fragmented Nuclei (%),"[2]; 48 h, replicate 1",75%
same,Population Healthy Nuclei (%),"[2]; 48 h, replicate 1",13%
same,Population Hoechst High Intensity Objects (%),"[2]; 48 h, replicate 1",28%
same,Population Membrane Permeable-Phenotype (%),"[2]; 48 h, replicate 1",41%
same,Population Normal (%),"[2]; 48 h, replicate 1",71%
same,Population Pyknosed Nuclei (%),"[2]; 48 h, replicate 1",10%
same,Population Tubulin-Different-Phenotype (%),"[2]; 48 h, replicate 1",58%
same,Total Cell Count,"[2]; 48 h, replicate 1",121
same,Population Apoptotic (%),"[2]; 48 h, replicate 2",100%
same,Population Fragmented Nuclei (%),"[2]; 48 h, replicate 2",79%
same,Population Healthy Nuclei (%),"[2]; 48 h, replicate 2",11%
same,Population Hoechst High Intensity Objects (%),"[2]; 48 h, replicate 2",40%
same,Population Membrane Permeable-Phenotype (%),"[2]; 48 h, replicate 2",0%
same,Population Mitochondria Different-Phenotype (%),"[2]; 48 h, replicate 2",0%
same,Population Mitotic Cells (%),"[2]; 48 h, replicate 2",0%
same,Population Normal (%),"[2]; 48 h, replicate 2",59%
same,Population Pyknosed Nuclei (%),"[2]; 48 h, replicate 2",8%
same,Population Tubulin-Different-Phenotype (%),"[2]; 48 h, replicate 2",50%
same,Total Cell Count,"[2]; 48 h, replicate 2",57
same,Growth Rate,"[3]; 0 h, replicate number 2, timepoint 0 hours",0
same,Growth Rate,[3]; [7],1
same,Growth Rate,[3]; [8],0
same,Growth Rate,[3]; [9],0
same,Growth Rate,[4]; [10],0
same,Growth Rate,"[4]; 6 h, replicate number 2, timepoint 6 hours",0
same,Growth Rate,[4]; [7],0
same,Growth Rate,[4]; [8],0
same,Growth Rate,[4]; [9],0
same,Growth Rate,[5]; [10],0
same,Growth Rate,[5]; [7],0
same,Growth Rate,[5]; [8],0
same,Growth Rate,[5]; [9],0
same,Population Fragmented Nuclei (%),"[6]; 12 h, replicate 1",11% and 13% and 21%
same,Population Hoechst High Intensity Objects (%),"[6]; 12 h, replicate 1",16% and 24% and 18%
same,Population Membrane Permeable-Phenotype (%),"[6]; 12 h, replicate 1",20% and 12% and 28%
same,Population Normal (%),"[6]; 12 h, replicate 1",83% and 75% and 81%
same,Population Pyknosed Nuclei (%),"[6]; 12 h, replicate 1",59% and 81%
same,Population Membrane Permeable-Phenotype (%),"[6]; 12 h, replicate 2",0% and 15%
same,Population Normal (%),"[6]; 12 h, replicate 2",87% and 97%
same,Population Tubulin-Different-Phenotype (%),"[6]; 12 h, replicate 2",66% and 53% and 95%
same,Population Fragmented Nuclei (%),"[6]; 24 h, replicate 1",16%
same,Population Hoechst High Intensity Objects (%),"[6]; 24 h, replicate 1",29% and 32% and 15%
same,Population Membrane Permeable-Phenotype (%),"[6]; 24 h, replicate 1",11% and 15%
same,Population Normal (%),"[6]; 24 h, replicate 1",70% and 67% and 84%
same,Population Membrane Permeable-Phenotype (%),"[6]; 24 h, replicate 2",0% and 8% and 9%
same,Population Normal (%),"[6]; 24 h, replicate 2",78% and 93%
same,Population Apoptotic (%),"[6]; 48 h, replicate 1",90%
same,Population Fragmented Nuclei (%),"[6]; 48 h, replicate 1",29%
same,Population Healthy Nuclei (%),"[6]; 48 h, replicate 1",3%
same,Population Hoechst High Intensity Objects (%),"[6]; 48 h, replicate 1",31%
same,Population Membrane Permeable-Phenotype (%),"[6]; 48 h, replicate 1",0%
same,Population Mitotic Cells (%),"[6]; 48 h, replicate 1",9%
same,Population Normal (%),"[6]; 48 h, replicate 1",68%
same,Population Pyknosed Nuclei (%),"[6]; 48 h, replicate 1",66%
same,Population Tubulin-Different-Phenotype (%),"[6]; 48 h, replicate 1",80%
same,Total Cell Count,"[6]; 48 h, replicate 1",216
same,Population Apoptotic (%),"[6]; 48 h, replicate 2",96%
same,Population Fragmented Nuclei (%),"[6]; 48 h, replicate 2",17%
same,Population Healthy Nuclei (%),"[6]; 48 h, replicate 2",7%
same,Population Hoechst High Intensity Objects (%),"[6]; 48 h, replicate 2",18%
same,Population Membrane Permeable-Phenotype (%),"[6]; 48 h, replicate 2",22%
same,Population Mitochondria Different-Phenotype (%),"[6]; 48 h, replicate 2",100%
same,Population Mitotic Cells (%),"[6]; 48 h, replicate 2",3%
same,Population Normal (%),"[6]; 48 h, replicate 2",81%
same,Population Pyknosed Nuclei (%),"[6]; 48 h, replicate 2",75%
same,Population Tubulin-Different-Phenotype (%),"[6]; 48 h, replicate 2",100%
same,Total Cell Count,"[6]; 48 h, replicate 2",158
